In article PMC5812400 (ESMO Open, 2018):
“And” between values parts separate entries of the source, which are not always exact repeats. Equal entries are not always repeated.

Tests used:
[1] = Plasma PK of TAK-228 4 mg in single-agent QD PK run-in; assay type: in vivo, human; details: for AUC(0-inf) / Cmax: geometric mean (%CV)
Method in brief: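 Run-in ≤14 days before cycle 1. Three visits ≥48 h apart, each a 4 mg oral dose: unmilled fasted, milled after high-fat breakfast, milled fasted. No proton pump inhibitor within 5 days or H2 antagonist within 24 h. LC-MS/MS validated over 1–1000 ng/mL. ANOVA on log Cmax and AUC (treatment fixed, patient random); geometric mean ratios with 90% CI.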

[2] = Plasma PK of milled TAK-228 in TAK-228+P and TAK-228 QW arms, LC-MS/MS; assay type: in vivo, human; details: for Cmax / Tmax / AUC(0-t) / AUC(0-inf) / Vd/F / half-life: human, plasma, oral
Method in brief: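 Milled capsules given fasted. Combination arm sampled on cycle 1 day 2, the first dosing day, ~24 h after IV taxane 80 mg/m2; QW arm sampled on cycle 1 day 1. LC-MS/MS validated over 1–1000 ng/mL. PK parameters summarised descriptively (geometric/arithmetic means, medians, CV).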

[3] = test system: advanced non-haematological malignancies; assay: Tumour response; assay type: in vivo, human
Method in brief: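 Response assessed by RECIST 1.1 on contrast CT or MRI of chest, abdomen and pelvis; bone scans allowed for bone metastases. Same modality kept per patient. Baseline scan within 4 weeks before first dose, then cycle 3 day 1 and every two cycles until end of study or discontinuation. ORR = CR+PR; clinical benefit = CR+PR+SD, and CR+PR+SD ≥6 months.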

[4] = test system: patients with haematological malignancies or advanced solid tumours; details: unmilled TAK-228, haematological malignancies; ref 7 11; cited from earlier work
[5] = human, plasma, oral, 4 mg, 4 mg milled, fed (high-fat breakfast)

With `CC(C)n1nc(-c2ccc3oc(N)nc3c2)c2c(N)ncnc21` [TAK-228, Sapanisertib] the AUC(0-inf) ([1]; human, plasma, oral, 4 mg, 4 mg milled, fasted) was 369 ng·h/mL, the AUC(0-inf) [1, 5] was 383 ng·h/mL and the Cmax [1, 5] was 21.6 ng/mL. The Cmax ([1]; human, plasma, oral, 4 mg, 4 mg unmilled, fasted) was 34 ng/mL, the Tmax ([1]; human, plasma, oral, 4 mg, Tmax, median (range), 4 mg milled, fed (high-fat breakfast)) was 6 h and the “Reduction in geometric mean Cmax, fed versus fasted” value ([1]; milled 4 mg, high-fat breakfast vs empty stomach) was ~ 40% and 40%. For the same compound, the “CL/F, geometric mean (CV)” value ([2]; QW 20 mg (n=7)) was 15.1 (46) L/hour, the “CL/F, geometric mean (CV)” value ([2]; QW 30 mg (n=13)) was 18.3 (63) L/hour and the “Effect of paclitaxel administered 24 hours before TAK-228 on TAK-228 PK” value ([2]; combination arm vs QD arm (4 mg, milled, fasted)) was “no clinically meaningful effects”. The Cmax ([2]; 4 mg) was 28.5 ng/mL, the Tmax ([2]; 4 mg) was 2.2 h and the AUC(0-t) ([2]; 6 mg) was 244 ng·h/mL. The AUC(0-inf) ([2]; 20 mg) was 1330 ng·h/mL, the AUC(0-t) ([2]; 20 mg) was 1240 ng·h/mL and the Cmax ([2]; 20 mg) was 209 ng/mL. For the same compound, the Vd/F ([2]; 20 mg) was 125 L, the half-life ([2]; 20 mg) was 6.1 h and the AUC(0-inf) ([2]; 30 mg) was 1640 ng·h/mL. It also gave an AUC(0-t) ([2]; 30 mg) of 1530 ng·h/mL, a Cmax ([2]; 30 mg) of 235 ng/mL and a Tmax ([2]; 30 mg) of 1 h. The Vd/F ([2]; 30 mg) was 155 L, the half-life ([2]; 30 mg) was 6 h and the “Best overall response: CR” value ([3]; QD 3 mg (n=11)) was 0 n (%). For the same compound, the “Best overall response: PD” value ([3]; QD 3 mg (n=11)) was 3 (27) n (%), the “Best overall response: PR” value ([3]; QD 3 mg (n=11)) was 1 (9) n (%) and the “Best overall response: SD (<6 months)” value ([3]; QD 3 mg (n=11)) was 3 (27) n (%). For the same compound, the “Best overall response: SD (≥6 months)” value ([3]; QD 3 mg (n=11)) was 3 (27) n (%), the “Clinical benefit rate CR+PR + SD” value ([3]; QD 3 mg (n=11)) was 7 (64) n (%) and the “Clinical benefit rate CR+PR + SD ≥6 months” value ([3]; QD 3 mg (n=11)) was 4 (36) n (%). For the same compound, the “Objective response rate (CR+PR)” value ([3]; QD 3 mg (n=11)) was 1 (9) n (%), the “Best overall response: CR” value ([3]; QD 4 mg (n=6)) was 0 n (%) and the “Best overall response: PD” value ([3]; QD 4 mg (n=6)) was 3 (50) n (%). The “Best overall response: PR” value ([3]; QD 4 mg (n=6)) was 1 (17) n (%), the “Best overall response: SD (<6 months)” value ([3]; QD 4 mg (n=6)) was 0 n (%) and the “Best overall response: SD (≥6 months)” value ([3]; QD 4 mg (n=6)) was 1 (17) n (%). For the same compound, the “Clinical benefit rate CR+PR + SD” value ([3]; QD 4 mg (n=6)) was 2 (33) n (%), the “Clinical benefit rate CR+PR + SD ≥6 months” value ([3]; QD 4 mg (n=6)) was 2 (33) n (%) and the “Objective response rate (CR+PR)” value ([3]; QD 4 mg (n=6)) was 1 (17) n (%). For the same compound, the “Best overall response: CR” value ([3]; QD Total (n=17)) was 0 n (%), the “Best overall response: PD” value ([3]; QD Total (n=17)) was 6 (35) n (%) and the “Best overall response: PR” value ([3]; QD Total (n=17)) was 2 (12) n (%). For the same compound, the “Best overall response: SD (<6 months)” value ([3]; QD Total (n=17)) was 3 (18) n (%), the “Best overall response: SD (≥6 months)” value ([3]; QD Total (n=17)) was 4 (24) n (%) and the “Clinical benefit rate CR+PR + SD” value ([3]; QD Total (n=17)) was 9 (53) n (%). The “Clinical benefit rate CR+PR + SD ≥6 months” value ([3]; QD Total (n=17)) was 6 (35) n (%), the “Objective response rate (CR+PR)” value ([3]; QD Total (n=17)) was 2 (12) n (%) and the “Objective response rate (ORR)” value ([3]; QD arm) was 12%. The “Overall clinical benefit rate (CR+PR + SD)” value ([3]; QD arm (9/17 patients)) was 52.9%, the “Best overall response: CR” value ([3]; QW 20 mg (n=7)) was 0 n (%) and the “Best overall response: PD” value ([3]; QW 20 mg (n=7)) was 3 (43) n (%). For the same compound, the “Best overall response: PR” value ([3]; QW 20 mg (n=7)) was 0 n (%), the “Best overall response: SD (<6 months)” value ([3]; QW 20 mg (n=7)) was 3 (43) n (%) and the “Best overall response: SD (≥6 months)” value ([3]; QW 20 mg (n=7)) was 0 n (%). For the same compound, the “Clinical benefit rate CR+PR + SD” value ([3]; QW 20 mg (n=7)) was 3 (43) n (%), the “Clinical benefit rate CR+PR + SD ≥6 months” value ([3]; QW 20 mg (n=7)) was 0 n (%) and the “Objective response rate (CR+PR)” value ([3]; QW 20 mg (n=7)) was 0 n (%). The “Best overall response: CR” value ([3]; QW 30 mg (n=13)) was 0 n (%), the “Best overall response: PD” value ([3]; QW 30 mg (n=13)) was 3 (23) n (%) and the “Best overall response: PR” value ([3]; QW 30 mg (n=13)) was 0 n (%). The “Best overall response: SD (<6 months)” value ([3]; QW 30 mg (n=13)) was 5 (39) n (%), the “Best overall response: SD (≥6 months)” value ([3]; QW 30 mg (n=13)) was 1 (8) n (%) and the “Clinical benefit rate CR+PR + SD” value ([3]; QW 30 mg (n=13)) was 6 (46) n (%). The “Clinical benefit rate CR+PR + SD ≥6 months” value ([3]; QW 30 mg (n=13)) was 1 (8) n (%), the “Objective response rate (CR+PR)” value ([3]; QW 30 mg (n=13)) was 0 n (%) and the “Best overall response: CR” value ([3]; QW Total (n=20)) was 0 n (%). The “Best overall response: PD” value ([3]; QW Total (n=20)) was 6 (30) n (%), the “Best overall response: PR” value ([3]; QW Total (n=20)) was 0 n (%) and the “Best overall response: SD (<6 months)” value ([3]; QW Total (n=20)) was 8 (40) n (%). The “Best overall response: SD (≥6 months)” value ([3]; QW Total (n=20)) was 1 (5) n (%), the “Clinical benefit rate CR+PR + SD” value ([3]; QW Total (n=20)) was 9 (45) n (%) and the “Clinical benefit rate CR+PR + SD ≥6 months” value ([3]; QW Total (n=20)) was 1 (5) n (%). The “Objective response rate (CR+PR)” value ([3]; QW Total (n=20)) was 0 n (%), the “Objective response rate (ORR)” value ([3]; QW arm) was 0% and the “Overall clinical benefit rate (CR+PR + SD)” value ([3]; QW arm (9/20 patients)) was 45%. The “Incidence of grade ≥3 drug-related AEs” value [4] was 31%.
